Screening results deposited in PubChem by The Scripps Research Institute Molecular Screening Center.
An excerpt weighted towards active compounds, which were near 1.9% of everything screened.
TDP2 absorb: blocks human TDP2 phosphodiesterase activity; recombinant TDP2, T5PNP hydrolysis, p-nitrophenol absorbance 415 nm; inhibition, % at 12.8 µM; 0.34% of 370,000 active; O95551;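 active means inhibition above the mean of all tested compounds plus 3 SD, set per campaign, cut at about 25% in these data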
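Test system: human TDP2 enzyme; Input: 120 nM TDP2 per well; Buffer or medium: Mg2+-containing Tris-HCl buffer, pH 7.5; Reagent: 5 mM T5PNP; Dosing: 12.8 µM single point, 1% DMSO; Incubation: reaction 2 h, 37 °C; Detection: p-Nitrophenol epi absorbance; Read-out: % inhibition relative to enzyme-containing and enzyme-free wells; Replicates: single well per compound.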
UHRF1 binding: blocks human UHRF1 binding to methylated DNA. 0.75% of 370,000 active. UHRF1 binding to methylated oligo, TR-FRET. AID 687016. Q96T88. inhibition, % at 4.4 µM; in the data active means inhibition above about 21%;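 further: UHRF1 SRA domain binding a hemimethylated CpG hairpin DNA probe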
Target sequence (Q96T88 whole entry, looked up, the tested form may be a part): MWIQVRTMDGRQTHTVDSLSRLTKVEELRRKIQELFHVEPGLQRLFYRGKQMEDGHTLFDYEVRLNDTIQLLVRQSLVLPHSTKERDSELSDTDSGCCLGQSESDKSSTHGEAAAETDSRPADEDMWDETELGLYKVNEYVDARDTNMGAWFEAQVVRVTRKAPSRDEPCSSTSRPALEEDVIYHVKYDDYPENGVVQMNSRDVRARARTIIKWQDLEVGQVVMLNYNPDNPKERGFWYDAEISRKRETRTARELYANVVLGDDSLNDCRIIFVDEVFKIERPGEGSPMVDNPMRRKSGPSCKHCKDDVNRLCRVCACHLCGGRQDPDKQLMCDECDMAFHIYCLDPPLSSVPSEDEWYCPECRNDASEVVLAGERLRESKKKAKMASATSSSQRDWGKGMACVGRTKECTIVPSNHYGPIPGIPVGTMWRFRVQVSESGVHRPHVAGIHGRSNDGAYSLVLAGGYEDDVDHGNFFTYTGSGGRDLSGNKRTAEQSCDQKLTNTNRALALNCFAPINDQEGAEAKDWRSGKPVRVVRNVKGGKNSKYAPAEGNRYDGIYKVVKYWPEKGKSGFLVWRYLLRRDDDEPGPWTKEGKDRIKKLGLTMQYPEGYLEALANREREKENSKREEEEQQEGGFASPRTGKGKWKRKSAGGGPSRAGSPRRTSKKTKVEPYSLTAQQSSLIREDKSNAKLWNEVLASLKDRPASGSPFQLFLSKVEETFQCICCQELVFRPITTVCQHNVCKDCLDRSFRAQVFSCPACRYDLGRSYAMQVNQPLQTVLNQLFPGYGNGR
Rin1 Abl inh: inhibitors of human Rin1-Abl protein interaction. TR-FRET Rin1/Abl binding, biochemical. inhibition, % at 7.35 µM. 0.4% of 360,000 active; in the data active means inhibition above about 5%, passing the limit was not always enough
MBD2 DNA inh: MBD2-methylated oligo binding inhibition; Q9UBB5; TR-FRET, MBD2 binding to methylated oligonucleotide; inhibition, % at 4.4 µM; 0.31% of 370,000 active; AID 686964; in the data active means inhibition above about 13%
LEDGF integ inh: blocks HIV-1 LEDGF/p75-dependent DNA integration | TR-FRET IN-LEDGF/p75 DNA integration, Eu/Cy5 | inhibition, % at 3.7 µM | 0.64% of 370,000 active | AID 743269;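 active means inhibition above the screen-wide mean plus 3 SD, cut at about 13% in these data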;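 further: signal is the Cy5 over europium emission ratio at 671 and 618 nm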
IN multimer up: activates HIV-1 integrase multimerization in LEDGF counter-screen | shares compounds with LEDGF integ inh | TR-FRET HIV-1 integrase multimerization, biochemical | activation, % at 7.7 µM | 17% of 2,000 active | AID 1053131; in the data active means activation above about 8.9%
TRFRET interf: TR-FRET optical interference, LEDGF/p75 integration counter-screen; shares compounds with LEDGF integ inh; TR-FRET optical interference counterscreen, HIV-1 IN multimerization; inhibition, % at 7.7 µM; 2,000 tested, under 10 active; AID 1053135;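 active means inhibition above the mean over all tested compounds plus 3 SD, which no compound reached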
LEDGF integ conf: confirmation of HIV-1 LEDGF/p75-dependent integration inhibitors. AID 1053136. inhibition, % at 3.7 µM. TR-FRET LEDGF/p75-dependent HIV-1 integration, biochemical. shares compounds with LEDGF integ inh. 36% of 2,000 active; in the data active means inhibition above about 14%
Each line names hits and unclear results; the compound was inactive in the other large screens (follow-up assays come after a bar, where shown).

O=C(NCCSc1c[nH]c2ccccc12)c1c(F)cccc1F	none
O[C@@H]1[C@@H](O)[C@H](n2c3ccc(Cl)cc3c3ccc4c5cc(Cl)ccc5[nH]c4c32)OC[C@H]1O	none (no result: Rin1 Abl inh)
C=CCSC1=N/C(=C\c2cc(OCC)c(OC(C)=O)c([N+](=O)[O-])c2)C(=O)S1	LEDGF integ inh 32.4 | IN multimer up inactive | TRFRET interf inactive | LEDGF integ conf inactive
c1ccc(-n2c(SCc3cccc4ccccc34)nnc2-c2ccccn2)cc1	none (no result: Rin1 Abl inh)
O=C(NCCc1c[nH]c2ccccc12)OCc1cn(Cc2ccccc2Cl)nn1	none (no result: Rin1 Abl inh)
O=C(Cn1cc(COC(=O)c2c3ccccc3cc3ccccc23)nn1)c1ccc(O)cc1	none (no result: Rin1 Abl inh)
COc1ccc(NC(=O)CN2CCCCC2)c([N+](=O)[O-])c1	none
O=C(O)/C(=C/c1ccco1)NC(=O)c1ccccc1	LEDGF integ inh 26.7 | IN multimer up inactive | TRFRET interf inactive | LEDGF integ conf inactive
CCN1CCN(C(c2ccccc2)c2nnnn2Cc2ccc3c(c2)OCO3)CC1 (configuration not stated)	LEDGF integ inh 25.1 | IN multimer up inactive | TRFRET interf inactive | LEDGF integ conf inactive
CC(C)C1Cc2c(sc(NC(=S)NC(=O)c3ccccc3)c2C#N)CO1 (configuration not stated)	none
O=C1/C(=C/c2ccco2)SC(=S)N1C1CCS(=O)(=O)C1 (configuration not stated)	UHRF1 binding 32, LEDGF integ inh 48 | IN multimer up inactive | TRFRET interf inactive | LEDGF integ conf 27
Cc1ccc(Nc2c([N+](=O)[O-])c(=O)oc3ccccc23)cc1C	LEDGF integ inh 13.8 | IN multimer up inactive | TRFRET interf inactive | LEDGF integ conf inactive
O=C1/C(=C\c2ccco2)SC(=S)N1C1CCS(=O)(=O)C1 (configuration not stated)	UHRF1 binding 54, LEDGF integ inh 40 | IN multimer up inactive | TRFRET interf inactive | LEDGF integ conf 48
O=C(Cc1ccccc1)Nc1ccccc1Sc1ccccc1	none
CCOc1cc(C(=O)NC)cc(Br)c1OC	none
CCO/C(C)=N/Oc1cnc2ccccc2c1	none
Cc1ccc(C)c(N2CCN(C(=O)c3ccc4nc(-c5ccco5)c(-c5ccco5)nc4c3)CC2)c1	LEDGF integ inh 40 | IN multimer up inactive | TRFRET interf inactive | LEDGF integ conf 22
O=C(Cn1cc(COc2ccc3ccc(=O)oc3c2)nn1)c1ccc(O)cc1	none
O=C(O)c1cc(-c2ccc(/C=C3\NC(=O)N(c4ccc(Cl)cc4)C3=O)o2)ccc1Cl	UHRF1 binding 62.4, LEDGF integ inh 15.0 | IN multimer up inactive | TRFRET interf inactive | LEDGF integ conf 26.7
N#Cc1ccc(S(=O)(=O)N2CCCc3nc(-c4ccc(F)cc4)ccc32)cc1	none (no result: Rin1 Abl inh)
CC(C=CC(O)=C1C(=O)CNC1=O)=C[C@@H](C)C1OC2(C)OC(C(=O)C3O[C@@]32C)C1C (some centres not stated)	LEDGF integ inh 21.7 (no result: Rin1 Abl inh) | IN multimer up inactive | TRFRET interf inactive | LEDGF integ conf inactive
c1ccc(Cn2ccc3ccc(-c4ccc5ccn(Cc6ccc(-c7ccccc7)cc6)c5c4)cc32)cc1	none (no result: Rin1 Abl inh)
O=c1c2cc3cc(Cl)ccc3nc2ncn1N1CCCCC1	none (no result: Rin1 Abl inh)
CCN(C(=O)C1CCCN(c2nnc(-n3cccc3)s2)C1)c1ccccc1C (configuration not stated)	none (no result: Rin1 Abl inh)
Cc1ccc(S(=O)(=O)N2CCN(C(=O)COC(=O)c3cccnc3Cl)CC2)c(C)c1	LEDGF integ inh 66 | IN multimer up inactive | TRFRET interf inactive | LEDGF integ conf inactive
O=C(CCNS(=O)(=O)c1ccccc1)NNC(=O)C1COc2ccccc2O1 (configuration not stated)	LEDGF integ inh 14 | IN multimer up inactive | TRFRET interf inactive | LEDGF integ conf inactive
O=C(O)COc1ccc2c(c1)O/C(=C\c1cccs1)C2=O	none
COc1ccc(NC(=O)CN2CCC(NC(=O)C3CCCCC3)CC2)c([N+](=O)[O-])c1	LEDGF integ inh 18.4 | IN multimer up inactive | TRFRET interf inactive | LEDGF integ conf inactive
S=C(NCc1ccccc1)NCc1cccc(CNC(=S)NCc2ccccc2)c1	LEDGF integ inh 44 | IN multimer up inactive | TRFRET interf inactive | LEDGF integ conf inactive
COc1cc2c(C#N)c(N3CCCCC3)nc(N)c2c(N)n1	LEDGF integ inh 34 | IN multimer up inactive | TRFRET interf inactive | LEDGF integ conf inactive
O=C(c1ccccc1)c1ccc2nc(-c3ccco3)c(-c3ccco3)nc2c1	LEDGF integ inh 18 | IN multimer up inactive | TRFRET interf inactive | LEDGF integ conf 35
Cc1cc(/C=N/O)c(C)n1-c1ccc(Br)cc1	LEDGF integ inh 18 | IN multimer up inactive | TRFRET interf inactive | LEDGF integ conf inactive
CCC(C(=O)OCc1csc(CC(=O)Nc2ccccc2C)n1)c1ccccc1 (configuration not stated)	none
Cc1cc(C(C)(C)C)cc(C)c1S(=O)(=O)N1CCN(C(=O)c2cc([N+](=O)[O-])c[nH]c2=O)CC1	LEDGF integ inh 28.4 | IN multimer up inactive | TRFRET interf inactive | LEDGF integ conf inactive
CCn1c(=O)[nH]n(C/C(C)=C\c2c[n+](Cc3ccc4c(c3)OCO4)c(N)[nH]2)c1=O	none (no result: Rin1 Abl inh)
COc1ccccc1NC(=S)OCCN1CCCC12CCC(c1ccccc1)CC2 (configuration not stated)	none (no result: Rin1 Abl inh)
CCOC(=O)N1CCN(C(=O)COc2ccc(S(=O)(=O)NC3CCCCC3)cc2C)CC1	LEDGF integ inh 16 | IN multimer up inactive | TRFRET interf inactive | LEDGF integ conf inactive
COC(=O)[C@]12C[C@H](CC(=O)NCCCCc3ccccc3)C(=O)N(CCc3ccc(OC)c(OC)c3)C1=C[C@H](C(C)(C)C)O[C@@H]2C	none (no result: Rin1 Abl inh)
Cc1cc(C)n(-c2nc3ccccc3nc2NCCc2ccccc2)n1	LEDGF integ inh 20.9 | IN multimer up inactive | TRFRET interf inactive | LEDGF integ conf inactive
O=C(NC1CCCCN(Cc2ccc(Cl)cc2)C1=O)c1ccc(F)c(F)c1 (configuration not stated)	none (no result: Rin1 Abl inh)
COCCCNC(=O)c1oc(=O)c2ccccc2c1-c1ccc(C)cc1	none (no result: Rin1 Abl inh)
CCN(C[C@H]1N[C@@](C)(C(=O)OC)[C@H]2C(=O)N(C)C(=O)[C@@H]12)S(=O)(=O)c1ccc(C)cc1	LEDGF integ inh 34.5 | IN multimer up inactive | TRFRET interf inactive | LEDGF integ conf inactive
O=C(Nc1ccccc1[N+](=O)[O-])NC1CCCCN(Cc2cccc(Cl)c2)C1=O (configuration not stated)	none (no result: Rin1 Abl inh)
C[C@H](O)[C@@H]1CN2CCc3ccc(N4CCOCC4)cc3[C@@H]2C[C@@H]1N(C)C(=O)c1ccco1	none (no result: Rin1 Abl inh)
O=C1C=C(O)CC(c2ccco2)C1 (configuration not stated)	UHRF1 binding 35.6, LEDGF integ inh 37.9 | IN multimer up inactive | TRFRET interf inactive | LEDGF integ conf 21.5
